Square brackets hold non-standard residues; d marks the D form. Peptide text beside a SMILES is read from it. Tic = O=C(O)[C@@H]1Cc2ccccc2CN1
What was measured:
[1] = Antiplatelet activity against pig platelet assessed as inhibition of arachidonic acid-induced platelet aggregation at 10 uM by spectrophotometry; type: functional; settings: Sus scrofa
In short: (§1)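 Pig blood (six pigs) spun 1000 rpm 10 min for PRP, then 1500 rpm 10 min for PPP; PRP adjusted to 2×10^8 platelets/mL with autologous PPP. Compound (final 100 µM to 1 nM, diluted in NS from DMSO/NS stock) or NS added, then inducer at final PAF 0.1 µM, ADP 10 µM, AA 350 µM or thrombin 0.1 U/mL.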

Aorta = test: Inhibition of noradrenaline-induced contraction in Wistar rat thoracic aortic ring assessed as vasorelaxant activity at 300 uM treated after noradrenaline challenge; type: functional; design: scale not given: the % may be the effect or the level left
In short: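 Male Wistar rats, 250–300 g, were decapitated and aortic strips were mounted in 37 °C Krebs solution (pH 7.4) gassed with 95% O2/5% CO2, connected to a tension transducer. Strips were contracted with 59 µM noradrenaline, washed, stabilised 30 min, then re-contracted with 59 µM noradrenaline. At peak contraction, compound in ethanol or ethanol alone was added and relaxation was recorded.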

Rattus norvegicus [2] = test: Antithrombotic activity in Wistar rat assessed as thrombus weight at 15 umol/kg, iv (reference value: 25.99 +/- 2.41 mg); type: functional
[3] = Antiplatelet activity against pig platelet assessed as inhibition of thrombin-induced platelet aggregation at 10 uM by spectrophotometry; type: functional; settings: Sus scrofa; in short: as §1
[4] = Antiplatelet activity against pig platelet assessed as inhibition of ADP-induced platelet aggregation at 10 uM by spectrophotometry; type: functional; settings: Sus scrofa; in short: as §1
[5] = Antiplatelet activity against pig platelet assessed as inhibition of PAF-induced platelet aggregation at 10 uM by spectrophotometry; type: functional; settings: Sus scrofa; in short: as §1
[6] = Antiplatelet activity against pig platelet assessed as inhibition of PAF-induced platelet aggregation by spectrophotometry; type: functional, cell-based; settings: Sus scrofa; in short: as §1
[7] = Antiplatelet activity against pig platelet assessed as inhibition of thrombin-induced platelet aggregation by spectrophotometry; type: functional, cell-based; settings: Sus scrofa; in short: as §1
Rattus norvegicus [8] = test: Antithrombotic activity in Wistar rat assessed as thrombus weight at 10 nmol/kg, iv (reference value: 24.09 +/- 2.33 mg); type: functional
[9] = Antiplatelet activity against pig platelet assessed as inhibition of ADP-induced platelet aggregation by spectrophotometry; type: functional, cell-based; settings: Sus scrofa; in short: as §1
[10] = Antiplatelet activity against pig platelet assessed as inhibition of arachidonic acid-induced platelet aggregation by spectrophotometry; type: functional, cell-based; settings: Sus scrofa; in short: as §1
Rattus norvegicus [11] = test: Antithrombotic activity in Wistar rat assessed as thrombus weight at 15 umol/kg, iv (reference value: 28.54 +/- 2.62 mg); type: functional

SMILES	inhibition at 10 µM [1] [%]	Activity (Aorta) [%]	Activity (Rattus norvegicus [2]) [mg]	inhibition at 10 µM [3] [%]	inhibition at 10 µM [4] [%]	inhibition at 10 µM [5] [%]	Activity (Rattus norvegicus [11]) [mg]	further results
COC(=O)[C@H](C(C)O)N1C(=O)[C@@H]2Cc3ccccc3CN2C1(C)C (stereo partly specified)	45	35.21	20.01	57.2	46.3	59.9	–	–
CC1(C)N2Cc3ccccc3C[C@H]2C(=O)N1[C@@H](CCCCN)C(=O)O	–	12.01	–	–	–	–	–	IC50 [6]: 561 nM; IC50 [7]: 652 nM; Activity (Rattus norvegicus [8]): 14.98 mg; IC50 [9]: 191 nM; IC50 [10]: 313 nM
COC(=O)[C@H](Cc1ccc(O)cc1)N1C(=O)[C@@H]2Cc3ccccc3CN2C1(C)C	52.2	15.56	23.71	25.3	53.1	59	–	–
C[C@@H](O)[C@H](NC(=O)[C@@H]1Cc2ccccc2CN1)C(=O)O (H-[Tic]-Thr-OH)	–	–	–	–	–	–	21.25	–
COC(=O)[C@H](CC(C)C)N1C(=O)[C@@H]2Cc3ccccc3CN2C1(C)C	37.5	74.68	14.1	38.3	31.4	29.2	–	–
COC(=O)CC[C@@H](C(=O)OC)N1C(=O)[C@@H]2Cc3ccccc3CN2C1(C)C	37.4	42.48	19.9	28	22.5	45.2	–	–
COC(=O)[C@H](CCCCNC(=O)OCc1ccccc1)N1C(=O)[C@@H]2Cc3ccccc3CN2C1(C)C	33.7	68.21	17.14	18.4	20.9	11.2	–	–
CC(C)C[C@H](NC(=O)[C@@H]1Cc2ccccc2CN1)C(=O)O (H-[Tic]-Leu-OH)	–	–	–	–	–	–	20.23	–
COC(=O)[C@H](CS)N1C(=O)[C@@H]2Cc3ccccc3CN2C1(C)C	60.7	96.3	12.9	30.8	68.9	53.7	–	–
COC(=O)[C@H](CCCNC(=N)N[N+](=O)[O-])N1C(=O)[C@@H]2Cc3ccccc3CN2C1(C)C	30.6	6.78	23.61	31.4	58.4	65.3	–	–
CCC(C)[C@@H](C(=O)OC)N1C(=O)[C@@H]2Cc3ccccc3CN2C1(C)C (stereo partly specified)	49.4	99	13.32	60.9	48.2	51.3	–	–
O=C(O)[C@H](CS)NC(=O)[C@@H]1Cc2ccccc2CN1 (H-[Tic]-Cys-OH)	–	–	–	–	–	–	20.91	–
NCCCC[C@H](NC(=O)[C@@H]1Cc2ccccc2CN1)C(=O)O (H-[Tic]-Lys-OH)	–	–	–	–	–	–	21.28	–
COC(=O)[C@H](CC(N)=O)N1C(=O)[C@@H]2Cc3ccccc3CN2C1(C)C	30.1	47.89	19.54	19.8	33.9	25.8	–	–
O=C(O)C[C@H](NC(=O)[C@@H]1Cc2ccccc2CN1)C(=O)O (H-[Tic]-Asp-OH)	–	–	–	–	–	–	21.67	–
O=C(O)[C@H](Cc1ccc(O)cc1)NC(=O)[C@@H]1Cc2ccccc2CN1 (H-[Tic]-Tyr-OH)	–	–	–	–	–	–	19.31	–
COC(=O)[C@H](CCC(N)=O)N1C(=O)[C@@H]2Cc3ccccc3CN2C1(C)C	48.1	38.61	22.7	69	31.8	25.9	–	–
NC(=O)C[C@H](NC(=O)[C@@H]1Cc2ccccc2CN1)C(=O)O (H-[Tic]-Asn-OH)	–	–	–	–	–	–	20.24	–
COC(=O)[C@H](Cc1ccccc1)N1C(=O)[C@@H]2Cc3ccccc3CN2C1(C)C	46.8	32.18	20.62	57.8	44.5	56.3	–	–
CCC(C)[C@H](NC(=O)[C@@H]1Cc2ccccc2CN1)C(=O)O (single isomer, unassigned)	–	–	–	–	–	–	20.03	–
CC(C)[C@H](NC(=O)[C@@H]1Cc2ccccc2CN1)C(=O)O (H-[Tic]-Val-OH)	–	–	–	–	–	–	19.2	–
O=C(O)[C@@H](NC(=O)[C@@H]1Cc2ccccc2CN1)NC1CCC1	–	–	–	–	–	–	20.25	IC50 [6]: 1400 nM; IC50 [7]: 185 nM; IC50 [9]: 364 nM; IC50 [10]: 103 nM
